# According to ChEMBL document CHEMBL4602689, “Absolute Configuration and Antibiotic Activity of Piceamycin” (J Nat Prod, 2020):
# pIC50: −log10 of the molar value. Calls of active or inactive are those of the source. No cut-off for these calls is given here.
# What was measured:
# [1] = system: Trichophyton rubrum; test: Growth inhibition of Trichophyton rubrum NBRC 9185; format: functional, organism-based
# [2] = system: Trichophyton mentagrophytes; test: Growth inhibition of Trichophyton mentagrophytes IFM 40996; format: functional, organism-based
# [3] = system: Aspergillus fumigatus; test: Growth inhibition of Aspergillus fumigatus HIC 6094; format: functional, organism-based
# [4] = system: Candida albicans; test: Growth inhibition of Candida albicans ATCC 10231; format: functional, organism-based
# [5] = system: Bacillus thuringiensis; test: Antibacterial activity against Bacillus thuringiensis KACC 10168 assessed as reduction in microbial growth after 24 hrs by two-fold serial dilution method; format: functional; details: KACC 10168, 24 h
# Method in brief: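 Bacteria grown overnight in tryptic soy broth at 28 °C, centrifuged and washed twice in sterile water. Compounds in DMSO were serially diluted 2-fold in TSB from 128 to 0.015 μg/mL. Final inoculum was 5 × 10⁴ cfu/mL, incubated 24 h at 28 °C. MIC taken as the lowest concentration inhibiting growth. Controls were ampicillin, tetracycline, streptomycin and DMSO.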
# [6] = system: HCT-116; test: Antiproliferative activity against human HCT116 cells assessed as reduction in cell viability by sulforhodamine B assay; format: functional, cell-based
# Method in brief: (§1)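 Cells kept in RPMI 1640 with 10% heat-inactivated FBS plus penicillin, streptomycin and amphotericin B, at 37 °C and 5% CO₂. Cells seeded in 96-well plates and treated for the indicated times; zero-day controls read after 30 min. Fixed, stained with 0.4% SRB in 1% acetic acid, dye dissolved in 10 mM Tris pH 10.0, A515 read. IC50 by nonlinear regression.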
# [7] = system: Staphylococcus aureus; test: Antibacterial activity against Staphylococcus aureus ATCC 25923 assessed as reduction in microbial growth after 24 hrs by two-fold serial dilution method; format: functional; details: ATCC 25923, 24 h
# Method in brief: (§2)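 Strains grown overnight in Mueller–Hinton broth at 37 °C, centrifuged and washed twice in sterile water. DMSO stocks were 2-fold serially diluted in MHB (128 to 0.015 μg/mL). Final inoculum was 5 × 10⁴ cfu/mL, incubated 24 h at 37 °C. MIC is the lowest concentration inhibiting growth. Controls were ampicillin, tetracycline, streptomycin and DMSO.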
# [8] = system: Enterococcus faecalis; test: Antibacterial activity against Enterococcus faecalis ATCC 19433 assessed as reduction in microbial growth after 24 hrs by two-fold serial dilution method; format: functional; details: ATCC 19433, 24 h; method in brief: as §2
# [9] = system: SK-HEP1; test: Antiproliferative activity against human SKHEP1 cells assessed as reduction in cell viability by sulforhodamine B assay; format: functional, cell-based
# Method in brief: (§3)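 Cells kept in DMEM with 10% heat-inactivated FBS plus penicillin, streptomycin and amphotericin B, at 37 °C and 5% CO₂. SRB assay: cells seeded in 96-well plates and treated for the indicated times, with 30-min zero-day controls. Fixed, stained with 0.4% SRB in 1% acetic acid, solubilized in 10 mM Tris pH 10.0, absorbance at 515 nm. IC50 by nonlinear regression.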
# [10] = system: K562; test: Antiproliferative activity against human K562 cells assessed as reduction in cell viability by sulforhodamine B assay; format: functional, cell-based; method in brief: as §1
# [11] = system: Klebsiella pneumoniae; test: Antibacterial activity against Klebsiella pneumoniae ATCC 10031 assessed as reduction in microbial growth after 24 hrs by two-fold serial dilution method; format: functional; details: ATCC 10031, 24 h; method in brief: as §2
# [12] = system: Enterococcus faecium; test: Antibacterial activity against Enterococcus faecium ATCC 19434 assessed as reduction in microbial growth after 24 hrs by two-fold serial dilution method; format: functional; details: ATCC 19434, 24 h; method in brief: as §2
# [13] = system: MDA-MB-231; test: Antiproliferative activity against human MDA-MB-231 cells assessed as reduction in cell viability by sulforhodamine B assay; format: functional, cell-based; method in brief: as §3
# [14] = system: Proteus hauseri; test: Antibacterial activity against Proteus hauseri NBRC 3851 assessed as reduction in microbial growth after 24 hrs by two-fold serial dilution method; format: functional; details: NBRC 3851, 24 h; method in brief: as §2
# [15] = system: SNU-638; test: Antiproliferative activity against human SNU638 cells assessed as reduction in cell viability by sulforhodamine B assay; format: functional, cell-based; method in brief: as §1
# [16] = system: A549; test: Antiproliferative activity against human A549 cells assessed as reduction in cell viability by sulforhodamine B assay; format: functional, cell-based; method in brief: as §1
# [17] = system: Escherichia coli; test: Antibacterial activity against Escherichia coli ATCC 25922 assessed as reduction in microbial growth after 24 hrs by two-fold serial dilution method; format: functional; details: ATCC 25922, 24 h; method in brief: as §2
# [18] = system: Salmonella enterica; test: Antibacterial activity against Salmonella enterica ATCC 14028 assessed as reduction in microbial growth after 24 hrs by two-fold serial dilution method; format: functional; details: ATCC 14028, 24 h; method in brief: as §2
Compound,MIC [5] [µg/mL],pIC50 [6],MIC [7] [µg/mL],MIC [8] [µg/mL],pIC50 [9],pIC50 [10],MIC [11] [µg/mL],MIC [12] [µg/mL],pIC50 [13],MIC [14] [µg/mL],pIC50 [15],pIC50 [16],MIC [17] [µg/mL],MIC [18] [µg/mL],growth inhibition (GI) [1],growth inhibition (GI) [2],growth inhibition (GI) [3],growth inhibition (GI) [4]
CC1=C\C[C@@H](O)CC(=O)/C=C/C=C/C=C\C=C\C=C/[C@@H](C)CNC(=O)\C=C/C=C/C=C/1,,,,,,,,,,,,,,,inactive,inactive,inactive,inactive
CC1=C/C[C@@H](O)CC(=O)/C=C/C=C/C=C\C=C\C=C/[C@@H](C)CNC(=O)\C=C/C=C\C=C\1,380,6.00,> 130,> 130,5.73,6.02,> 130,130,6.00,130,6.07,6.11,> 130,130,,,,
C[C@@H]1\C=C/C=C/C=C\C=C\C=C\C(=O)C2=C(O)C(=O)C[C@@]2(C)/C=C/C=C\C=C/C(=O)NC1,3.2,6.66,0.025,32,6.49,6.13,> 130,5.3,6.18,0.025,6.42,6.55,> 130,0.083,inactive,inactive,inactive,inactive
CC1(C)S[C@@H]2[C@H](NC(=O)[C@H](N)c3ccccc3)C(=O)N2[C@H]1C(=O)O [AMPICILLIN],,,0.17,0.5,,,> 130,1,,0.03,,,16,0.25,,,,

# More lines, main results first:
MIC [5] [µg/mL],pIC50 [6],MIC [7] [µg/mL],MIC [8] [µg/mL],pIC50 [9],pIC50 [10],MIC [11] [µg/mL],MIC [12] [µg/mL],pIC50 [13],MIC [14] [µg/mL],pIC50 [15],pIC50 [16],MIC [17] [µg/mL],MIC [18] [µg/mL],Compound,growth inhibition (GI) [1],growth inhibition (GI) [2],growth inhibition (GI) [3],growth inhibition (GI) [4]
,5.87,,,6.42,6.01,,,5.48,,6.28,6.22,,,COc1cc([C@@H]2c3cc4c(cc3[C@@H](O[C@@H]3O[C@@H]5CO[C@@H](C)O[C@H]5[C@H](O)[C@H]3O)[C@H]3COC(=O)[C@H]23)OCO4)cc(OC)c1O [ETOPOSIDE],,,,
130,,,,,,,,,,,,,,CN[C@@H]1[C@H](O[C@H]2[C@H](O[C@H]3[C@H](O)[C@@H](O)[C@H](N=C(N)N)[C@@H](O)[C@@H]3N=C(N)N)O[C@@H](C)[C@]2(O)C=O)O[C@@H](CO)[C@H](O)[C@H]1O [STREPTOMYCIN],,,,
,,,,,,0.44,,,,,,,,CN(C)[C@@H]1C(O)=C(C(N)=O)C(=O)[C@@]2(O)C(O)=C3C(=O)c4c(O)cccc4[C@@](C)(O)[C@H]3C[C@@H]12 [TETRACYCLINE],,,,
